Calls of active or inactive are those of the source.
Experiments:
[1] = target: T1, Toll-like receptor 8 (Homo sapiens) (UniProt Q9NR97); assay: Agonist activity at TLR8 in human monocytes assessed as induction of NF-kappaB phosphorylation measured after 15 mins in presence of 10% FBS by Alexa fluor 647 dye based flow cytometry analysis; type: cell-based; conditions: Monocyte, filed as agonist, in the assay text read “PE-Cy7 dye” for “Alexa fluor 647 dye”
T1 sequence (whole entry): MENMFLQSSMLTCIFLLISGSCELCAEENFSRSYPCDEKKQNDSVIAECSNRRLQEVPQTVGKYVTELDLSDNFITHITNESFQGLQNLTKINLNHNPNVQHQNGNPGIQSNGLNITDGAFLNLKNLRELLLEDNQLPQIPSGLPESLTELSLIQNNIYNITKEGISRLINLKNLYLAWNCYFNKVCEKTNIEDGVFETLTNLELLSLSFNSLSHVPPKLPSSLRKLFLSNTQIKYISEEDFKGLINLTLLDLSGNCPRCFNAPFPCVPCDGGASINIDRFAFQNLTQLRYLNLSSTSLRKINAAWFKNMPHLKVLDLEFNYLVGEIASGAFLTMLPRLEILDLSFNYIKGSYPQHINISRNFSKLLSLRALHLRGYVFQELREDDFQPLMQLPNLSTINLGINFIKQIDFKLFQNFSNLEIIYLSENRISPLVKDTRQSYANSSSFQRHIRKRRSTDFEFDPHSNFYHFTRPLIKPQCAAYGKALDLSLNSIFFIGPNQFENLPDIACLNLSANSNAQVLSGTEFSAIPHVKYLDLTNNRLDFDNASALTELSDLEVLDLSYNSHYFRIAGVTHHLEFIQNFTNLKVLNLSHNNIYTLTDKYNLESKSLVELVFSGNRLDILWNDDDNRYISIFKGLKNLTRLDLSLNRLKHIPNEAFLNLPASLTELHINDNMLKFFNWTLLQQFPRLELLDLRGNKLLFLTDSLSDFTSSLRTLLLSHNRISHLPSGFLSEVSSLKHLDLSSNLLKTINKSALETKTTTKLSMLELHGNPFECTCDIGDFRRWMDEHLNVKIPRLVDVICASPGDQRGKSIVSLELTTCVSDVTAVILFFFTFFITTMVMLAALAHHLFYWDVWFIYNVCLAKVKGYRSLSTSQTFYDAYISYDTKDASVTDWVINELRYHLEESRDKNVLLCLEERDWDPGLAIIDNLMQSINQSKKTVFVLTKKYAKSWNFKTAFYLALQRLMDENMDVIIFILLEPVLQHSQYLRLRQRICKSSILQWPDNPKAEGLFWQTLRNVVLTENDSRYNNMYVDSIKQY
In short: (§1)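 Whole human blood with anticoagulant was added to serial compound dilutions in RPMI with 10% FBS and held at 37 °C for 15 min. Samples were lysed and fixed three times, permeabilized in ice-cold methanol for 30 min, then stained on ice for 60 min with anti-NF-κB p65-PECy7, p38MAPK-PE and ERK1/2-AlexaFluor 647. Flow cytometry acquired 100,000 gated events; monocytes and polymorphonuclear cells were gated.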

[2] = target: T1, Toll-like receptor 8 (Homo sapiens); assay: Agonist activity at TLR8 in human polymorphonuclear leucocyte cells assessed as induction of NF-kappaB phosphorylation measured after 15 mins in presence of 10% FBS by Alexa fluor 647 dye based flow cytometry analysis; type: tissue-based; conditions: filed as agonist, in the assay text read “PE-Cy7 dye” for “Alexa fluor 647 dye”; in short: as §1
[3] = target: T1, Toll-like receptor 8 (Homo sapiens); assay: Agonist activity at TLR8 in human PBMC cells assessed as induction of TNFalpha production incubated for 16 hrs by immunoassay; type: cell-based; conditions: filed as agonist
In short: (§2)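 Fresh human PBMCs isolated from venous blood, plated at 10^5 cells in 100 µL per well and stimulated for 16 h with graded concentrations of compound. Supernatants were collected by centrifugation and assayed in duplicate with a multiplexed cytokine/chemokine magnetic bead array.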

[4] = target: T1, Toll-like receptor 8 (Homo sapiens); assay: Agonist activity at TLR8 in human PBMC cells assessed as induction of IL-1beta production incubated for 16 hrs by immunoassay; type: cell-based; conditions: filed as agonist; in short: as §2
[5] = target: T1, Toll-like receptor 8 (Homo sapiens); assay: Agonist activity at TLR8 in human PBMC cells assessed as induction of IL-6 production incubated for 16 hrs by immunoassay; type: cell-based; conditions: filed as agonist; in short: as §2
[6] = target: T1, Toll-like receptor 8 (Homo sapiens); assay: Agonist activity at TLR8 in human PBMC cells assessed as induction of IL-12p40 production incubated for 16 hrs by immunoassay; type: cell-based; conditions: filed as agonist; in short: as §2
[7] = target: T1, Toll-like receptor 8 (Homo sapiens); assay: Agonist activity at TLR8 in human PBMC cells assessed as induction of IFNgamma production incubated for 16 hrs by immunoassay; type: cell-based; conditions: filed as agonist; in short: as §2
[8] = target: T1, Toll-like receptor 8 (Homo sapiens); assay: Agonist activity at TLR8 in human PBMC cells assessed as induction of MCP1 production incubated for 16 hrs by immunoassay; type: cell-based; conditions: filed as agonist; in short: as §2
[9] = target: T1, Toll-like receptor 8 (Homo sapiens); assay: Agonist activity at TLR8 in human PBMC cells assessed as induction of MIP-1alpha production incubated for 16 hrs by immunoassay; type: cell-based; conditions: filed as agonist; in short: as §2
[10] = target: T1, Toll-like receptor 8 (Homo sapiens); assay: Agonist activity at TLR8 in human PBMC cells assessed as induction of MIP-1beta production incubated for 16 hrs by immunoassay; type: cell-based; conditions: filed as agonist; in short: as §2

Measured: Activity

CCCCCc1cc2c(CCCCCN)cccc2nc1N
active: [1] Dose-dependent effect | [2] Dose-dependent effect

CCCCCn1c(N)nc2c(C)cccc21
active: [3] | [4] | [5] | [6] | [7] | [8] | [9] | [10] | [1] Dose-dependent effect | [2] Dose-dependent effect

CCCCCc1cc2ccccc2nc1N
active: [1] Dose-dependent effect | [2] Dose-dependent effect

— ChEMBL document CHEMBL4765226, “Identification of a Human Toll-Like Receptor (TLR) 8-Specific Agonist and a Functional Pan-TLR Inhibitor in 2-Aminoimidazoles” (J Med Chem, 2016)
